# An excerpt weighted towards active compounds, which were near 3.8% of everything screened.
# DENV2 CPE rescue – protects cells from dengue virus 2 cytopathic effect; DENV2-infected cells, cytopathic effect rescue, plate reader; CPE inhibition, % at 9.99 µM; 350,000 tested, 1.7% active; AID 651640; in the data active = CPE inhibition above about 20%, passing the limit was not always enough; inconclusive = no clear call, values can overlap the other calls; tested in BHK-21 cells;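 also: 0% = median of neutral control wells and 100% = median of positive control wells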
# FN deposit inh – fibronectin deposition inhibition; AH1F fibroblasts, Alexa488-fibronectin deposition fluorescence, overnight; inhibition, % at 12.6 µM; AID 743247; 350,000 tested, 0.086% active;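 active = mean inhibition across replicates of 30% or more, regardless of how many single replicates reach that level; inconclusive = mean under 30% yet at least half of replicates reach 30%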;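 also: positive control wells lacked labelled fibronectin entirely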
#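 Measured by – fluorescence 485/525 nm · System – AH1F fibroblast monolayer, labelled fibronectin deposition · Amount – 10000 cells per well · Buffer or medium – serum-reduced DMEM (2% serum) · Doses – single dose, pinned · Also added – fluorescent fibronectin at 24 nM final · Schedule – 1 h cell attachment, overnight exposure to compound and label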
# SIRT5 block – sirtuin-5 (human) deacylase inhibition; Q9NXA8; Purified SirT5, succinyl-peptide AMC, trypsin-coupled fluorescence; inhibition, % at 15 µM; 330,000 tested, 1.1% active; in the data active = inhibition above about 15%; inconclusive = no clear call, values can overlap the other calls
# Xi reactivation – X-chromosome reactivation activator. XiGFP mouse fibroblasts, % GFP-positive cells imaging, 3 d; cells co-treated with 5-aza-dC sensitizer; scaled so ellipticine positive control = 100%. activation, % at 7.58 µM. 360,000 tested, 0.055% active;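 active = mean normalized replicate activation at least 10% and every replicate at or above 10%; inconclusive = only one of the two criteria met; inactive = mean below 10% and not all replicates reach 10%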;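 also: 0% = median of on-plate neutral control wells and 100% = ellipticine 6 µM median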
#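 material = 68-5-11 XiGFP fibroblast line | medium = DMEM plus 5-aza-dC sensitizer | schedule = 3 days compound exposure | benchmarks = positive control ellipticine, 6 µM final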
# ARNT TACC3 PPI – ARNT/TACC3 interaction disruption. Q9Y6A5. AlphaScreen His-ARNT PAS-B/GST-TACC3 binding, luminescence; TACC3 fragment carries E629A point mutation. inhibition, % at 9.99 µM. 390,000 tested, 0.66% active. AID 623870;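 active = mean inhibition of replicates at least 50% and at least half of replicates each reaching 50%; inconclusive = half or more replicates reach 50% but mean below 50%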;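 also: 0% = complete ARNT plus TACC3 wells and 100% = ARNT alone without TACC3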
# FGF22 binding – shifts melting point of recombinant human FGF22. 340,000 tested, 1.5% active. recombinant FGF22 thermal shift, SYPRO orange fluorescence; percent of sucrose octasulfate shift, DMSO zero. activity (Tm shift, normalised), % at 9.99 µM. Q9HCT0;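 active = mean Tm shift, scaled 0 neutral to 100 positive control, at about 1.3% or above, every replicate too, limit read from the data; inconclusive = no clear call, values can overlap the other calls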
# Target sequence (Q9HCT0 whole entry, looked up): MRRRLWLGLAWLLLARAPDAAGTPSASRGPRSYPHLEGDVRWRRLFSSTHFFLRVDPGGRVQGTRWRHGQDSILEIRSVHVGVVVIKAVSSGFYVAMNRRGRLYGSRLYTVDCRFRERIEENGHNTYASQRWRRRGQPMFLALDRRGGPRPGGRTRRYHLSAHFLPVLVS
# The depositor's hits bear a star; u = inconclusive; x = no result given.
SMILES,DENV2 CPE rescue,FN deposit inh,SIRT5 block,Xi reactivation,ARNT TACC3 PPI,FGF22 binding
CCc1ccc(S(=O)(=O)Nc2ccc(O)c3c(=O)cc(-c4ccccc4Cl)oc23)cc1,6,-5,x,0,-2,19*
CCCC(=O)Nc1ccc2c(c1)OC[C@@H](C)N(Cc1ccc(-c3ccccn3)cc1)C[C@@H](C)[C@@H](OC)CN(C)C2=O,4,-16,6,-1,0,0
Cc1ccc(S(=O)(=O)N(C)C[C@H]2OCCCC[C@H](C)Oc3ccc(NS(C)(=O)=O)cc3C(=O)N([C@@H](C)CO)C[C@H]2C)cc1,14,6,0,0,-6,0
C[C@@H]1CN([C@@H](C)CO)C(=O)c2c(c3ccccc3n2C)-c2ccccc2CO[C@H]1CN(C)Cc1cccc(O)c1,25*,0,0,0,x,0
C[C@H](CO)N1C[C@H](C)[C@@H](CN(C)C(=O)CCCN(C)C)OCCCC[C@H](C)Oc2ccc(N(C)C)cc2C1=O,-11,x,-5,0,-6,-1
COc1ccc(C(=O)N2CCCC(CCC(=O)NCc3ccc(F)c(F)c3)C2)cc1F (stereo not given),6,15,1,0,3,0
C[C@H](CO)N1C[C@H](C)[C@H](CN(C)Cc2ccc(Oc3ccccc3)cc2)Oc2c(NC(=O)Nc3cccc4ccccc34)cccc2C1=O,2,x,9,0,5,-1
CC1CCCC(NC(=O)CN(C)S(=O)(=O)c2cnc[nH]2)C1C (stereo not given),-3,-10,-2,0,-8,43*
CO[C@@H]1CN(C)C(=O)c2cc(NC(C)=O)ccc2OC[C@@H](C)N(CCC(F)(F)F)C[C@H]1C,-3,1,10,0,x,0
O=C(C[C@@H]1CC[C@H]2[C@@H](COC[C@H](O)CN2Cc2cccc(-c3ccncc3)c2)O1)N1CCCCC1,3,-2,-4,0,3,0
C[C@H]1CN([C@@H](C)CO)C(=O)Cc2cc(NC(=O)CCCCCC(=O)Nc3ccccc3N)ccc2O[C@H]1CN(C)Cc1ccc(Oc2ccccc2)cc1,u,x,20*,-1,0,0
O=C(Nc1nccs1)C1CC(=O)N(Cc2ccco2)C1 (stereo not given),-1,-1,-3,0,-5,43*
O=C(CN1C(=O)CC(c2ccccc2)Sc2ccccc21)NCC1CCCO1 (stereo not given),-3,8,-2,0,-1,43*
COc1ccc(NC(=O)N(C)C[C@@H]2Oc3ncc(Br)cc3C(=O)N([C@H](C)CO)C[C@@H]2C)cc1,-5,5,-4,1,-2,0
C=CC[C@@H](CC(=O)OC(C)(C)C)C(=O)OC[C@@H]1CCCN1C(=O)[C@@H](CC=C)CC(=O)N[C@@H](CO)Cc1ccccc1,-8,9,25*,0,-2,0
CC(C)=CCOc1c2ccoc2c(OCC=C(C)C)c2oc(=O)ccc12,2,x,0,x,-2,0
COc1ccccc1C#Cc1ccc([C@H]2[C@@H](CO)N3CCCCN(C(=O)C4CCCC4)C[C@@H]23)cc1,1,x,19*,x,2,-1
O=C(C[C@@H]1CC[C@H]2[C@@H](COC[C@@H](O)CN2S(=O)(=O)c2ccccc2)O1)NCCN1CCCC1,u,1,-4,0,x,0
Cc1ccccc1S(=O)(=O)N(C)C[C@H]1OCc2cn(nn2)CCCC(=O)N([C@@H](C)CO)C[C@H]1C,x,3,x,0,x,x
COc1ccc2c3c([nH]c2c1)[C@H](CO)N(Cc1ccccc1)CC31CN(C(=O)c2ccccn2)C1,17,-14,x,0,x,x
O=C(CCc1ccccc1)OCC(=O)c1ccc(Br)cc1,-1,-24,2,0,33,43*
COc1cc(NC(=O)COc2ccccc2)c(OC)cc1NC(C)=O,-5,-16,2,0,21,43*
O=C(Nc1c(Cl)ccc2nsnc12)c1ccco1,x,-1,2,0,x,44*

# Source: PubChem (Broad Institute)
